Results on 14 compounds are retold here after PubChem BioAssay.

Assay [1] is described as follows: inhibitors of TNFa-induced NFkB p65 translocation, primary screen, imaging, HUVEC, MLSMR starter and 10KST1 sets (AID 438;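 active means inhibition above 20% together with a positive visual image hit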;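 further: compound added about 3h40 before a 20 min TNFalpha stimulation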;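 on inhibition: signal is the nuclear over cytoplasmic p65 intensity ratio per well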). The conditions noted are these: HUVEC TNFa-induced p65 nuclear translocation; cell count: measured here: nuclei count (cytotoxicity indicator), at 2.08 µM; inhibition: at 2 µM, stronger effect = higher value, 0% TNFa-plus-vehicle, 100% no-TNFa wells.
Assay [2] can be described thus: reduction of polyQ htt aggregates in cells – imaging, exon1htt(103Q)mCFP cells, high-content imaging, primary screen (AID 483;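 active means visual image review flags a hit and inhibition of aggregation exceeds 20%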;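 further: compound exposure lasted 3 days before fixation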;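 on nuclei count: percent of the per-plate median nuclei count of sample wells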). Particulars: exon1htt(103Q)mCFP cell line, aggregate imaging, at 2 µM; inhibition of aggregation: stronger effect = higher value; nuclei count: measured here: cell count, toxicity.
The nature of assay [3]: endothelial E-selectin expression blockers – imaging, HUVEC, immunofluorescence, MLSMR starter and 10KST1 sets, primary screen (AID 487;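 active means visually confirmed hit in the image check and inhibition above 20%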;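 on inhibition: signal is fraction of cell area covered by stained E-selectin grains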;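 on nuclei count: 100% = median nuclei count of all wells on the same plate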). Particulars: HUVEC TNFalpha-induced E-selectin immunofluorescence imaging, at 2 µM; inhibition: stronger effect = higher value; nuclei count: measured here: cell number, toxicity.
The target in assay [4] is Voltage-gated potassium channel subunit beta-2 (Rattus norvegicus) (UniProt P62483). Briefly: inhibitors of rat Kvbeta2 reductase activity – biochemical, NADPH fluorescence, primary screen (AID 622;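 active means fluorescence slope higher than the sample average by over 3 SD, cut at about -0.22 in these data, passing the limit was not always enough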;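 further: slope of raw intensity against log time taken from 70 to 1610 s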). Particulars: recombinant KvBeta, 4-cyanobenzaldehyde reduction, at 10 µM, stronger effect = higher value.
Sequence of Voltage-gated potassium channel subunit beta-2 (Rattus norvegicus) (P62483 whole entry, looked up): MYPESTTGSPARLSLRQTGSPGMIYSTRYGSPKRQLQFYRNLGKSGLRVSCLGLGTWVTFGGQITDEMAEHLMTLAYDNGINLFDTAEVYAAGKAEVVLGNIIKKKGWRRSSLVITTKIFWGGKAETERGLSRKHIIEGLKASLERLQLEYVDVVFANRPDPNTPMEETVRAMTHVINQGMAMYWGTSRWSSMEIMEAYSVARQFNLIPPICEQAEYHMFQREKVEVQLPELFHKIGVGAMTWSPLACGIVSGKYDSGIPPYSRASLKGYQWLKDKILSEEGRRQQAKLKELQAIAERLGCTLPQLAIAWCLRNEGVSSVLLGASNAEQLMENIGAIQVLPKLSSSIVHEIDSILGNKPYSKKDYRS
The target is the same in assay [5]. Briefly: enhancers of rat Kvbeta2 NADPH turnover – biochemical, NADPH fluorescence, primary screen (AID 623;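 active means NADPH fluorescence slope more negative than the mean of all samples by about 3 SD, 99.7% confidence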;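 further: fluorescence intensity change per second fitted from 20 to 320 s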). Particulars: Recombinant KvBeta, NADPH fluorescence decrease slope, 10 min; at 10 µM; stronger effect = lower value.
In assay [6] the target is Muscarinic acetylcholine receptor M4 (Homo sapiens) (UniProt P08173). Briefly: M4-linked GIRK flux change, two-sided – cell-based, HEK293 M4/GIRK, thallium flux, BTC-AM, M4 allosteric agonist project, primary screen (AID 625).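 Further: thallium influx through GIRK channels coupled to M4 in HEK293 cells with BTC-AM dye.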 The conditions noted are these: at 10 µM, actives lie on both sides. The gist of the method:
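System: HEK293 cells with M4 receptor and GIRK channels | Incubation: Cells overnight at 37 °C, BTC-AM loading 1 h, reads 2 min total | Technique: Kinetic BTC-AM fluorescence sampled at 1 Hz, 10 s pre-addition baseline | Measure: Post-addition slope, 15–24 s, of baseline-normalized fluorescence | Control set: Carbachol positive, DMSO negative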

The nature of assay [7]: blockers of RIG-like receptor reporter activation – cell-based, Sendai virus stimulus, luciferase, 10K MLSCN set, TLR/RLR signaling modifier project, primary screen (AID 602276;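 active means inhibition at or above 50% at 10 µM; inactive means inhibition below 50%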;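 further: firefly luciferase from ISG56 promoter only with Renilla not read in this screen; 0% = Sendai virus plus DMSO and 100% = medium plus DMSO without virus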). The conditions noted are these: HEK293 RL24 IRF3 luciferase reporter, at 10 µM, stronger effect = higher value.
Assay [8] in a line: TLR3 IRF3 reporter activation blockers – cell-based, poly I:C stimulus, luciferase, 10K MLSCN set, primary screen (AID 602277;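 active means inhibition of the reporter signal at or above 50%; inactive means inhibition below 50%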). The conditions noted are these: HEK293-TLR3 RL24 IRF3 luciferase reporter, at 10 µM, stronger effect = higher value. (In a reporter assay the amount or activity of a reporter protein is the signal.)

SMILES strings stand for the structures. The source made the active and inactive calls.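 How the source made its calls, unless noted: active means fluorescence slope after compound addition differing from the mean of all tested samples at 99.7% confidence, mostly higher but some lower; inactive means the rest.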

Sequence of Muscarinic acetylcholine receptor M4 (Homo sapiens) (P08173 whole entry, looked up): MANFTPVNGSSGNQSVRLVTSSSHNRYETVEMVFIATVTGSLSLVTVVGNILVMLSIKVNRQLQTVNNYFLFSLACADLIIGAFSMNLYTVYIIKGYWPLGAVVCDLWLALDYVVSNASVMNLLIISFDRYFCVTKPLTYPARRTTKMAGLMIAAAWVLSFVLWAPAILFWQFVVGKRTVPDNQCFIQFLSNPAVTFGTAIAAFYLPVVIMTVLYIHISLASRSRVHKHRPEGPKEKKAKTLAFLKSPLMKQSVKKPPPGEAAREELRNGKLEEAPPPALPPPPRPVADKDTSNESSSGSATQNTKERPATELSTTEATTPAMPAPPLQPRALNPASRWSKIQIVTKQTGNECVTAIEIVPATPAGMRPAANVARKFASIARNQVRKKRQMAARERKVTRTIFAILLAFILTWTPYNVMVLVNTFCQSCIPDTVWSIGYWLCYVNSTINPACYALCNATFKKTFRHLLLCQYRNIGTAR

In the case of `O=S(=O)(CCOc1ccccc1)c1nc2ccccc2[nH]1`, the cell count in assay [1] was determined as 332. In addition, the inhibition was -11.8% (inactive) in assay [1], -77.3% (inactive) in assay [3], 19.7% (inactive) in assay [7] and 13.7% (inactive) in assay [8]. In addition, the inhibition of aggregation in assay [2] is -12.8% (inactive). Further, the nuclei count is 99.9% in assay [2] and 106% in assay [3]. Further, the fluorescence slope in assay [4] is -0.566 (inactive); in assay [6] it was 0.00411 (inactive). In assay [5], the NADPH fluorescence slope was -9e-05 (inactive).

Regarding `COc1ccccc1N1CCN(C(=O)CSc2nc(-c3ccccc3)cc(=O)[nH]2)CC1`, the cell count in assay [1] was 284. The inhibition in assay [1] is -10.5% (inactive); in assay [3] it was -30.1% (inactive); in assay [7], -1.48% (inactive); in assay [8], 6.29% (inactive). For the same compound, in assay [2], the inhibition of aggregation is -9.2% (inactive). Also, the values for the nuclei count in assay [2] and in assay [3] were 114% and 124%, respectively. Besides, the fluorescence slope in assay [4] is -0.509 (inactive); in assay [6], 0.00621 (inactive). Also, the NADPH fluorescence slope in assay [5] was 9.3e-06 (inactive).

Consider `CCOC(=O)C1CCN(C(=O)c2c(-c3c(Cl)cccc3Cl)noc2C)CC1`, for which, in assay [1], the cell count turned out to be 376. Further, the inhibition is 1.6% (inactive) in assay [1], -89.8% (inactive) in assay [3], 4.89% (inactive) in assay [7] and 12.6% (inactive) in assay [8]. Moreover, the inhibition of aggregation in assay [2] is 20.9% (inactive). The nuclei count in assay [2] was found to be 94.8%; in assay [3] it was 110%. In addition, the values for the fluorescence slope in assay [4] and in assay [6] were -0.557 (inactive) and 0.00598 (inactive), respectively. In addition, the NADPH fluorescence slope in assay [5] was -4.4e-05 (inactive).

Regarding `CCCN(CCC)CCNC(=O)C(NS(=O)(=O)c1ccc2c(c1)CCC(=O)N2)c1ccccc1` (centres undefined), in assay [1], the cell count was found to be 524. Moreover, the inhibition is 0.7% (inactive) in assay [1], -17.1% (inactive) in assay [3], 8.32% (inactive) in assay [7] and 24.9% (inactive) in assay [8]. The inhibition of aggregation in assay [2] was -8.1% (inactive). For the same compound, the nuclei count in assay [2] came to 98.1%; in assay [3] it was 112%. In addition, the fluorescence slope is -0.555 (inactive) in assay [4] and 0.00588 (inactive) in assay [6]. For the same compound, in assay [5], the NADPH fluorescence slope was -5e-05 (inactive).

Consider `O=C(CSc1nnc(-c2cccnc2)o1)Nc1ccccn1`, for which the cell count in assay [1] was found to be 328. Further, the inhibition in assay [1] is 3.2% (inactive); in assay [3], -60.6% (inactive); in assay [7] it was -56.5% (inactive); in assay [8], -126% (inactive). For the same compound, the inhibition of aggregation in assay [2] is 7.3% (inactive). The nuclei count in assay [2] worked out at 99.4%; in assay [3] it was 131%. Further, the values for the fluorescence slope in assay [4] and in assay [6] were -0.317 (inactive) and 0.0082 (inactive), respectively. The NADPH fluorescence slope in assay [5] was 5.1e-06 (inactive).

Turning to `Cc1ccc(S(=O)(=O)NC(C(=O)OCC(=O)NC2CCS(=O)(=O)C2)C(C)C)cc1` (centres undefined), in assay [1], the cell count stood at 654. Besides, the inhibition in assay [1] was -10.1% (inactive); in assay [3], -40.2% (inactive); in assay [7], -14% (inactive); in assay [8], 18.4% (inactive). Moreover, in assay [2], the inhibition of aggregation is 9.6% (inactive). Moreover, the results for the nuclei count in assay [2] and in assay [3] were 93.4% and 109%, respectively. In addition, the fluorescence slope is -0.578 (inactive) in assay [4] and 0.0094 (inactive) in assay [6]. Besides, the NADPH fluorescence slope in assay [5] is 9.1e-06 (inactive).

On to `Cc1ccccc1N1CC(c2nc3ccccc3[nH]2)CC1=O` (centres undefined), for which, in assay [1], the cell count was determined as 385. The inhibition in assay [1] was 3% (inactive); in assay [3], -7.2% (inactive); in assay [7], -2.87% (inactive); in assay [8], 98.3% (active). For the same compound, the inhibition of aggregation in assay [2] is -1.2% (inactive). For the same compound, the nuclei count was found to be 107% in assay [2] and 110% in assay [3]. Also, the fluorescence slope in assay [4] was -0.478 (inactive); in assay [6], 0.0056 (inactive). The NADPH fluorescence slope in assay [5] was -1.5e-05 (inactive).

Turning to `Cc1cc(C)n(CCCNC(=O)c2ccc(S(=O)(=O)NCc3ccco3)cc2)n1`, in assay [1], the cell count turned out to be 682. Further, the inhibition in assay [1] is -4.4% (inactive); in assay [3], -9.9% (inactive); in assay [7], 18.9% (inactive); in assay [8], 23% (inactive). In addition, the inhibition of aggregation in assay [2] was -3.9% (inactive). The values for the nuclei count in assay [2] and in assay [3] were 108% and 136%, respectively. The fluorescence slope in assay [4] was -0.562 (inactive); in assay [6] it was 0.00603 (inactive). The NADPH fluorescence slope in assay [5] is -8.3e-05 (inactive).

For `COc1ccc(-c2cc(C(F)F)n3ncc(C(=O)NCC4CCCO4)c3n2)cc1` (centres undefined), in assay [1], the cell count amounted to 244. Moreover, the inhibition in assay [1] is 4.7% (inactive); in assay [3], -51% (inactive); in assay [7] it was 20.7% (inactive); in assay [8], 11.4% (inactive). In addition, the inhibition of aggregation in assay [2] was -15.8% (inactive). Further, the nuclei count in assay [2] is 78.7%; in assay [3], 108%. In addition, the figures for the fluorescence slope in assay [4] and in assay [6] were -0.000811 (active) and 0.00542 (inactive), respectively. Further, in assay [5], the NADPH fluorescence slope was -2.9e-05 (inactive).

As for `Cc1nc(C)c(C(=O)Nc2ccc(Oc3ccccc3)cc2)o1`, in assay [1], the cell count is 405. The inhibition was 0.6% (inactive) in assay [1], -128% (inactive) in assay [3], -20.2% (inactive) in assay [7] and -128% (inactive) in assay [8]. Besides, the inhibition of aggregation in assay [2] is -26.8% (inactive). The results for the nuclei count in assay [2] and in assay [3] were 105% and 119%, respectively. In addition, the results for the fluorescence slope in assay [4] and in assay [6] were -0.306 (inactive) and 0.00832 (inactive), respectively. The NADPH fluorescence slope in assay [5] was -2.3e-05 (inactive).

Take `COc1cccc(CNc2cccc3cccnc23)c1O`: in assay [1], the cell count worked out at 477. Besides, the inhibition in assay [1] is 5% (inactive); in assay [3] it was -165% (inactive); in assay [7] it was 13% (inactive); in assay [8], 8.77% (inactive). For the same compound, the inhibition of aggregation in assay [2] is 19.2% (inactive). The nuclei count in assay [2] turned out to be 79.7%; in assay [3] it was 122%. Also, the figures for the fluorescence slope in assay [4] and in assay [6] were -0.564 (inactive) and 0.00309 (inactive), respectively. Besides, the NADPH fluorescence slope in assay [5] is -7.6e-05 (inactive).

Turning to `COc1ccccc1-c1c(C)nn2c(C)c(C(C)=O)cnc12`, in assay [1], the cell count stood at 768. Also, the inhibition is -0.8% (inactive) in assay [1], 96.7% (active) in assay [3], 17.1% (inactive) in assay [7] and 14.2% (inactive) in assay [8]. In addition, the inhibition of aggregation in assay [2] is 13.5% (inactive). For the same compound, the nuclei count was 97% in assay [2] and 81.4% in assay [3]. The fluorescence slope was -0.611 (inactive) in assay [4] and 0.00778 (inactive) in assay [6]. Besides, the NADPH fluorescence slope in assay [5] is -3.6e-05 (inactive).

As for `Cc1c(NC(=O)C2CCCNC2=O)c(=O)n(-c2ccccc2)n1C` (centres undefined), the cell count in assay [1] stood at 394. Moreover, the inhibition is -2.2% (inactive) in assay [1], -36.5% (inactive) in assay [3], 11.5% (inactive) in assay [7] and 6.36% (inactive) in assay [8]. Besides, in assay [2], the inhibition of aggregation was -1.6% (inactive). In addition, the nuclei count in assay [2] was determined as 101%; in assay [3], 106%. In addition, the fluorescence slope in assay [4] is -0.495 (inactive); in assay [6] it was 0.00472 (inactive). Besides, the NADPH fluorescence slope in assay [5] is 3.2e-05 (inactive).

For the compound `CCOc1ccccc1NC(=O)C1CCCN(C(=O)NCc2ccccc2)C1` (centres undefined), in assay [1], the cell count worked out at 684. The inhibition in assay [1] was -7.7% (inactive); in assay [3] it was -96.5% (inactive); in assay [7], 5.61% (inactive); in assay [8], -20.5% (inactive). In assay [2], the inhibition of aggregation was -15.4% (inactive). Further, the values for the nuclei count in assay [2] and in assay [3] were 114% and 106%, respectively. For the same compound, the fluorescence slope in assay [4] is -0.448 (inactive); in assay [6] it was 0.00645 (inactive). Moreover, the NADPH fluorescence slope in assay [5] was 8e-05 (inactive).

A word on the inhibition: it is the relative decrease from the control value, in per cent.
